Measurements as given in ChEMBL document CHEMBL3352255, “Tailor-made fluorescent trilobolide to study its biological relevance” (J Med Chem, 2014).
Active and inactive are the calls of the source. The rule behind the calls is not given here.

Experiments:
[1] = system: LNCaP; test: Cytotoxicity against human LNCAP cells after 24 hrs by WST-1 assay; type: functional, cell-based
How it was run: (§1)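 Dark cytotoxicity (no light exposure) by WST-1 tetrazolium-to-formazan conversion reflecting metabolic activity; compounds tested at concentrations up to 50 μM for 24, 48 or 72 h; IC50 taken as concentration giving 50% inhibition of cell viability.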

[2] = system: LNCaP; test: Cytotoxicity against human LNCAP cells after 48 hrs by WST-1 assay; type: functional, cell-based; how it was run: as §1
[3] = system: LNCaP; test: Cytotoxicity against human LNCAP cells after 72 hrs by WST-1 assay; type: functional, cell-based; how it was run: as §1
[4] = Cytotoxicity against human PC3 cells after 24 hrs by WST-1 assay; type: functional, cell-based; conditions: PC-3, 24 h; how it was run: as §1
[5] = Cytotoxicity against human PC3 cells after 48 hrs by WST-1 assay; type: functional, cell-based; conditions: PC-3, 48 h; how it was run: as §1
[6] = Cytotoxicity against human PC3 cells after 72 hrs by WST-1 assay; type: functional, cell-based; conditions: PC-3, 72 h; how it was run: as §1
[7] = system: C2C12; test: Cytotoxicity against mouse C2C12 cells after 24 hrs by WST-1 assay; type: functional, cell-based; conditions: C2C12, 24 h; how it was run: as §1
[8] = system: C2C12; test: Cytotoxicity against mouse C2C12 cells after 48 hrs by WST-1 assay; type: functional, cell-based; conditions: C2C12, 48 h; how it was run: as §1
[9] = system: C2C12; test: Cytotoxicity against mouse C2C12 cells after 72 hrs by WST-1 assay; type: functional, cell-based; conditions: C2C12, 72 h; how it was run: as §1
[10] = system: U2OS; test: Cytotoxicity against human U2OS cells after 24 hrs by WST-1 assay; type: functional, cell-based; how it was run: as §1
[11] = system: U2OS; test: Cytotoxicity against human U2OS cells after 48 hrs by WST-1 assay; type: functional, cell-based; how it was run: as §1
[12] = system: U2OS; test: Cytotoxicity against human U2OS cells after 72 hrs by WST-1 assay; type: functional, cell-based; how it was run: as §1
[13] = system: MCF7; test: Cytotoxicity against human MCF7 cells after 24 hrs by WST-1 assay; type: functional, cell-based; conditions: MCF7, 24 h; how it was run: as §1
[14] = system: MCF7; test: Cytotoxicity against human MCF7 cells after 48 hrs by WST-1 assay; type: functional, cell-based; conditions: MCF7, 48 h; how it was run: as §1
[15] = system: MCF7; test: Cytotoxicity against human MCF7 cells after 72 hrs by WST-1 assay; type: functional, cell-based; conditions: MCF7, 72 h; how it was run: as §1
[16] = Cytotoxicity against human MIAPaCa2 cells after 24 hrs by WST-1 assay; type: functional, cell-based; conditions: MIA PaCa-2, 24 h; how it was run: as §1
[17] = Cytotoxicity against human MIAPaCa2 cells after 48 hrs by WST-1 assay; type: functional, cell-based; conditions: MIA PaCa-2, 48 h; how it was run: as §1
[18] = Cytotoxicity against human MIAPaCa2 cells after 72 hrs by WST-1 assay; type: functional, cell-based; conditions: MIA PaCa-2, 72 h; how it was run: as §1
[19] = system: HT-29; test: Cytotoxicity against human HT-29 cells after 24 hrs by WST-1 assay; type: functional, cell-based; conditions: HT-29, 24 h; how it was run: as §1
[20] = system: HT-29; test: Cytotoxicity against human HT-29 cells after 48 hrs by WST-1 assay; type: functional, cell-based; conditions: HT-29, 48 h; how it was run: as §1
[21] = system: HT-29; test: Cytotoxicity against human HT-29 cells after 72 hrs by WST-1 assay; type: functional, cell-based; conditions: HT-29, 72 h; how it was run: as §1
[22] = Cytotoxicity against rat peritoneal cells assessed as reduction in cell viability at 10 uM after 24 hrs by WST-1 assay; type: cell-based
[23] = system: PC-3; test: Induction of LPS-induced NO production in human PC3 cells at 40 uM after 24 hrs using DAR-2 probe by fluorescence assay; type: functional, cell-based
How it was run: (§2)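 NO in living cells (PC-3, LNCaP, MCF-7, U-2 OS) was imaged by fluorescence microscopy with the NO-specific red-emitting probe DAR-2 after compound stimulation.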

[24] = system: LNCaP; test: Induction of LPS-induced NO production in human LNCAP cells at 40 uM after 24 hrs using DAR-2 probe by fluorescence assay; type: functional, cell-based; how it was run: as §2
[25] = system: MCF7; test: Induction of LPS-induced NO production in human MCF7 cells at 40 uM after 24 hrs using DAR-2 probe by fluorescence assay; type: functional, cell-based; how it was run: as §2
[26] = system: U2OS; test: Induction of LPS-induced NO production in human U2OS cells at 40 uM after 24 hrs using DAR-2 probe by fluorescence assay; type: functional, cell-based; how it was run: as §2
[27] = Cellular uptake in Endoplasmic reticulum of human U2OS cells at 1 uM after 1 hr by fluorescence microscopy; type: ADME, cell-based
How it was run: (§3)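 Live-cell fluorescence microscopy of cells exposed to Bodipy-labelled conjugates at 1 μM for 1 h. ER was co-stained with ER-Tracker Blue-White DPX (100 nM, 20 min) to check colocalisation. A Bodipy dye-only stain served as control.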

[28] = Cellular uptake in Endoplasmic reticulum of human PC3 cells at 1 uM after 1 hr by fluorescence microscopy; type: ADME, cell-based; conditions: pc-3, 1 h; how it was run: as §3
[29] = Cellular uptake in Endoplasmic reticulum of human LNCAP cells at 1 uM after 1 hr by fluorescence microscopy; type: ADME, cell-based; how it was run: as §3
[30] = Cellular uptake in Endoplasmic reticulum of human HeLa cells at 1 uM after 1 hr by fluorescence microscopy; type: ADME, cell-based; how it was run: as §3
[31] = Cytotoxicity against rat peritoneal cells assessed as reduction in cell viability at 40 uM after 24 hrs by WST-1 assay; type: cell-based
[32] = organism: Rattus norvegicus; test: Induction of LPS-induced NO production in rat peritoneal cells after 24 hrs using DAR-2 probe by fluorescence assay; type: functional, cell-based
[33] = system: U2OS; test: Cellular uptake in human U2OS cells at 5 uM after 24 hrs by fluorescence microscopy; type: ADME, cell-based
How it was run: (§4)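 Live-cell fluorescence microscopy of Bodipy-labelled conjugates (green emission), 5 μM, uptake followed at 10, 20, 40 min and 1, 3, 5, 24 h. Cells stained with Bodipy dye alone served as control for dye-driven localization.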

[34] = Cellular uptake in human PC3 cells at 5 uM after 24 hrs by fluorescence microscopy; type: ADME, cell-based; conditions: pc-3, 24 h; how it was run: as §4
[35] = system: LNCaP; test: Cellular uptake in human LNCAP cells at 5 uM after 24 hrs by fluorescence microscopy; type: ADME, cell-based; how it was run: as §4
[36] = system: MCF7; test: Cellular uptake in human MCF7 cells at 5 uM after 24 hrs by fluorescence microscopy; type: ADME, cell-based; conditions: mcf7, 24 h
[37] = system: HeLa; test: Cellular uptake in human HeLa cells at 5 uM after 24 hrs by fluorescence microscopy; type: ADME, cell-based; how it was run: as §4
[38] = Cellular uptake in human MIAPaCa2 cells at 5 uM after 24 hrs by fluorescence microscopy; type: ADME, cell-based; conditions: mia paca-2, 24 h; how it was run: as §4
[39] = system: A549; test: Cellular uptake in human A549 cells at 5 uM after 24 hrs by fluorescence microscopy; type: ADME, cell-based; conditions: a549, 24 h; how it was run: as §4
[40] = system: C2C12; test: Cellular uptake in mouse C2C12 cells at 5 uM after 24 hrs by fluorescence microscopy; type: ADME, cell-based; conditions: c2c12, 24 h; how it was run: as §4
[41] = Cellular uptake in HEK293T cells at 5 uM after 24 hrs by fluorescence microscopy; type: ADME, cell-based; conditions: human, hek-293t; how it was run: as §4
[42] = Cytotoxicity against rat peritoneal cells assessed as reduction in cell viability at 40 uM after 24 hrs by WST-1 assay

Structure (SMILES)	IC50 [1] [µM]	IC50 [2] [µM]	IC50 [3] [µM]	IC50 [4] [µM]	IC50 [5] [µM]	IC50 [6] [µM]	IC50 [7] [µM]	IC50 [8] [µM]	IC50 [9] [µM]	IC50 [10] [µM]	IC50 [11] [µM]	IC50 [12] [µM]	IC50 [13] [µM]	IC50 [14] [µM]	IC50 [15] [µM]	IC50 [16] [µM]	IC50 [17] [µM]	IC50 [18] [µM]	IC50 [19] [µM]	IC50 [20] [µM]	further results
C/C=C(/C)C(=O)O[C@@H]1C[C@H]2C(=C1C)[C@@H]1OC(=O)[C@@](C)(O)[C@@]1(O)[C@@H](OC(=O)[C@@H](C)CC)C[C@]2(C)OC(C)=O	3.4	0.5	0.4	9.6	1.3	0.5	4	1	0.3	12.5	0.2	0.7	0.2	2.5	2.1	17.4	6	1.5	41.4	9.8	IC50 [21]: 9.5 µM; Activity [22]: 65%; Activity [23]: Active; Activity [24]: Active; Activity [25]: Active; Activity [26]: Active; Drug uptake [27]: Active; Drug uptake [28]: Active; Drug uptake [29]: Active; Drug uptake [30]: Active
C/C=C(/C)C(=O)O[C@@H]1C[C@H]2C(=C1C)[C@@H]1OC(=O)[C@@](C)(O)[C@@]1(O)[C@@H](OC(=O)CCOCCOCCOCCOCCOCCOCCOCCOCCOCCOCCn1cc(COc3ccc(C4=C5C=CC=[N+]5[B-](F)(F)n5cccc54)cc3)nn1)C[C@]2(C)OC(C)=O	> 50	> 50	> 50	> 50	> 50	> 50	> 50	> 50	> 50	> 50	> 50	> 50	> 50	48	47.3	> 50	50	41.1	> 50	> 50	IC50 [21]: > 50 µM; Activity [31]: Non-toxic; Activity [32]: Dose-dependent effect; Drug uptake [33]: Not Active; Drug uptake [34]: Not Active; Drug uptake [35]: Not Active; Drug uptake [36]: Not Active; Drug uptake [37]: Not Active; Drug uptake [38]: Not Active; Drug uptake [39]: Not Active; Drug uptake [40]: Not Active; Drug uptake [41]: Not Active; Activity [42]: Non-toxic
